We go through 18 molecules from paper PMC2761767 (Journal of medicinal chemistry, 2009).

Read-outs that look alike come from different tables or passages of the source.

The test system of one data set is HL-60 (leukemia) cells. The data set is described as follows: MTT cytotoxicity assay, HL-60. It counts as cell-based, human. The settings on record: read-out: IC50, in vitro cytotoxicity, HL-60, HL-60 cells. On the technique in general: Formazan colour is commonly taken as a measure of viable cells.
Data set [1] has as its system HCT-116 (colon cancer) cells. Nature of the data set: MTT cytotoxicity assay, HCT-116. The format is cell-based, human. Conditions: read-out: IC50, in vitro cytotoxicity, HCT-116, HCT-116 cells.
The test system of data set [2] is A549 (non-small cell lung carcinoma) cells. Nature of the data set: SRB cytotoxicity assay, A549. The format is cell-based, human. The settings on record: read-out: IC50, in vitro cytotoxicity, A549. In short, it runs like this: (§1)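 Cells exposed to test compound or DMSO vehicle for the stated periods, then fixed with 10% TCA. Staining used 0.4% (w/v) sulforhodamine B in 1% acetic acid, with unbound dye washed out in 1% acetic acid. Bound dye was dissolved in 10 mM Trizma base and absorbance read at 515 nm. IC50 taken from the resulting absorbance data.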
(In general: In SRB staining, fixed cells bind dye roughly in proportion to their protein.)

A further data set has as its system Hep 3B (hepatoma) cells. Nature of the data set: MTT cytotoxicity assay, Hep 3B. The format is cell-based, human. The settings on record: read-out: IC50, in vitro cytotoxicity, Hep 3B, Hep 3B cells.
The subject of data set [3] is KB (epidermoid carcinoma of the nasopharynx) cells. The data set is described as follows: SRB cytotoxicity assay, KB. Conditions: read-out: IC50, in vitro cytotoxicity, KB. It counts as cell-based, human. The method, boiled down:
as §1

Data set [4] has as its system KB-VIN (p-glycoprotein-expressing epidermoid carcinoma of the nasopharynx) cells. Nature of the data set: SRB cytotoxicity assay, KB-VIN. The format is cell-based, human. Conditions: read-out: IC50, in vitro cytotoxicity, Kb-VIN, KB-VIN cells (vincristine-resistant). The method, boiled down: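 For A549, KB, KB-VIN and DU145, an SRB assay was used. Cells were exposed to the test compound or DMSO, fixed with 10% TCA and stained with 0.4% (w/v) SRB in 1% acetic acid. Unbound dye was washed out with 1% acetic acid, bound dye solubilized in 10 mM Trizma base, and absorbance read at 515 nm.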

The subject of data set [5] is DU145 (prostate cancer) cells. Nature of the data set: SRB cytotoxicity assay, DU145. The format is cell-based, human. The settings on record: read-out: IC50, in vitro cytotoxicity, DU145. In short, it runs like this:
as §1

In data set [6] the test system is HL-60, HCT-116, H226, A549, Hep G2 and A498 cancer cell lines. The data set is described as follows: Cytotoxicity of deacetylated amides 46-53. The format is cell-based. Conditions: read-out: IC50 values, cytotoxicity.
A further data set deals with tubulin. Nature of the data set: Inhibition of [3H]colchicine binding to tubulin. The settings on record: 1 µM tubulin, 5 µM [3H]colchicine, 10 min at 37 °C; for Inhibition of Colchicine Binding % inhibition at tested concentration, 1 µM: 1 µM inhibitor; for Inhibition of Colchicine Binding % inhibition at tested concentration, 5 µM: 5 µM inhibitor.
Data set [7] has as its system 60 human tumor cell lines. The data set is described as follows: NCI screening against 60 human tumor cell lines. It counts as cell-based.
Data set [8] deals with seven human cancer cell lines (HL-60, HCT-116, A549, Hep 3B, KB, KB-VIN, DU145). The data set is described as follows: In vitro cytotoxicity, all seven cancer cell lines together. The format is cell-based. Conditions: read-out: IC50 values, range over all seven cancer cell lines.
For the next data set, the system named is OVCAR-3 xenograft. The settings on record: ip, once weekly for 3 courses, cited from earlier work.
The conditions of data set [9]: ip, once weekly for 3 courses; prior in vivo study; cited from earlier work.
For data set [10] the following is noted: mice model, unpublished data.

As a reminder, the IC50 is the concentration needed to halve the response being measured. Regarding “2-(2-Benzo[b]furyl)-6,7-methylenedioxyquinolin-4-one [Compound 38]”, the IC50 (with HL-60 (leukemia) cells; in data set [1]; in data set [2]; in the data set with Hep 3B (hepatoma) cells; in [3]; in [4]) was over 1000 nM throughout. Besides, the IC50 in [5] is over 1000 nM.
With “2-(5-Quinolinyl)-6,7-methylenedioxyquinolin-4-one [Compound 44]”, the IC50 (in the data set on HL-60 (leukemia) cells; in data set [1]; in data set [2]; in the data set with Hep 3B (hepatoma) cells; in [3]; in [4]) was over 10000 nM in each case. Also, the IC50 in data set [5] was over 10000 nM.
On to “2-(1-Anthracenyl)-6,7-methylenedioxyquinolin-4-one [Compound 45]”, for which the figures for the IC50 (in the data set with HL-60 (leukemia) cells; in data set [1]; in the data set with Hep 3B (hepatoma) cells) were 530 nM, 1600 nM and 2200 nM, respectively.
For the molecule `O=C(Nc1ccc2c(c1)OCO2)c1ccc2ccccc2c1` [Compound 50, N-(1,3-Benzodioxol-5-yl)naphthalene-2-carboxamide], the IC50 in [6] is over 10000 nM.
With `O=C(Nc1ccc2c(c1)OCO2)c1csc2ccccc12` [Compound 46, N-(1,3-Benzodioxol-5-yl)-1-benzothiophene-3-carboxamide], the IC50 in [6] is over 10000 nM.
In the case of `O=C(Nc1ccc2c(c1)OCO2)c1cccc2ncccc12` [Compound 53, N-(1,3-Benzodioxol-5-yl)quinoline-5-carboxamide], in data set [6], the IC50 was over 10000 nM.
“2-(2-Quinolinyl)-6,7-methylenedioxyquinolin-4-one [Compound 43]”: the IC50 (in the data set with HL-60 (leukemia) cells; in [1]; in data set [2]; in the data set with Hep 3B (hepatoma) cells; in data set [3]; in data set [4]) was over 5000 nM in each case. Further, the 50% inhibitory concentration (IC50) in data set [5] was over 5000 nM.
With “2-(3-Benzo[b]furyl)-6,7-methylenedioxyquinolin-4-one [Compound 37]”, the IC50 in the data set with HL-60 (leukemia) cells was 30 nM; in data set [1] it was 50 nM; in data set [2], 2980 nM; in the data set on Hep 3B (hepatoma) cells, 90 nM; in [3], 1050 nM; in data set [4], 590 nM. In addition, the IC50 in data set [5] was 1870 nM. In addition, the “Inhibition of Colchicine Binding % inhibition at tested concentration, 1 µM” value in the data set on tubulin was found to be 39%. Besides, the “Inhibition of Colchicine Binding % inhibition at tested concentration, 5 µM” value in the data set with tubulin is given as 51%. In addition, the “Growth inhibition, NCI preliminary screening” value in data set [7] (HCC-2998, KM-12, SF-539, SNB-75, SK-MEL-5, IGROV1, OVCAR-3) is recorded as “significantly inhibited the growth”. For the same molecule, the “Cytotoxicity against leukemia cell lines, NCI preliminary screening” value in data set [7] (many leukemia cell lines (Figure 5)) was “potent selective cytotoxicity”.
In the case of “2-(1-Naphthalenyl)-6,7-methylenedioxyquinolin-4-one [Compound 39]”, the IC50 was 70 nM in the data set with HL-60 (leukemia) cells; 70 nM in [1]; 130 nM in data set [2]; 70 nM in the data set with Hep 3B (hepatoma) cells; 130 nM in [3]; 190 nM in data set [4]. Also, the IC50 was 130 nM in [5] and 70 to 190 nM in data set [8]. Further, the “Inhibition of Colchicine Binding % inhibition at tested concentration, 1 µM” value with tubulin is recorded as 33%. Further, the “Inhibition of Colchicine Binding % inhibition at tested concentration, 5 µM” value in the data set on tubulin was 67%.
Turning to “2-(3-Benzo[b]thienyl)-6,7-methylenedioxyquinolin-4-one [Compound 1]”, the IC50 is 170 nM with HL-60 (leukemia) cells; 140 nM in data set [1]; over 250 nM in data set [2]; 60 nM with Hep 3B (hepatoma) cells; over 250 nM in data set [3]; over 250 nM in data set [4]. The IC50 in [5] is over 250 nM. Further, in the data set with tubulin, the “Inhibition of Colchicine Binding % inhibition at tested concentration, 1 µM” value came to 25%. Also, the “Inhibition of Colchicine Binding % inhibition at tested concentration, 5 µM” value with tubulin is recorded as 61%.
Take “2-(4-Quinolinyl)-6,7-methylenedioxyquinolin-4-one [Compound 41]”: the IC50 (with HL-60 (leukemia) cells; in data set [1]; in data set [2]; in the data set with Hep 3B (hepatoma) cells; in data set [3]; in [4]) was over 5000 nM each time. Moreover, the IC50 in data set [5] was over 5000 nM.
Regarding `COc1cccc(-c2cc(O)c3cc(N4CCCC4)ccc3n2)c1` [B, 2-(3-methoxyphenyl)-6-pyrrolinylquinolin-4-one], in the data set on OVCAR-3 xenograft (at MTD 25 mg/kg, prior in vivo study), the “Antitumor activity against the OVCAR-3 xenograft model” value is “moderate antitumor activity”. Also, the “Maximum tolerated dose (MTD)” value in data set [9] was 25 mg/kg.
Turning to `O=C(Nc1ccc2c(c1)OCO2)c1ccnc2ccccc12` [Compound 51, N-(1,3-Benzodioxol-5-yl)quinoline-4-carboxamide], in data set [6], the IC50 is over 10000 nM.
Turning to “2-(2-fluorophenyl)-6,7-methylenedioxyquinolin-4-one [CHM-1]”, the “Extension of life span of tumor-bearing mice” value with OVCAR-3 xenograft (79 mg/kg) is reported as 79%; in the data set on OVCAR-3 xenograft (134 mg/kg) it was 133%; in the data set with OVCAR-3 xenograft (200 mg/kg), 124%. Besides, in [9], the “Maximum tolerated dose (MTD)” value is given as over 200 mg/kg.
In the case of `O=P([O-])(O)Oc1cc(-c2ccccc2F)nc2cc3c(cc12)OCO3.[Na+]` [CHM-1-P-Na], in [10], the “Metabolism of the 6,7-methylenedioxy moiety” value was “metabolized to an ortho-quinone”.
Regarding “2-(2-Benzo[b]thienyl)-6,7-methylenedioxyquinolin-4-one [Compound 36]”, the IC50 (in the data set on HL-60 (leukemia) cells; in data set [1]; in data set [2]; with Hep 3B (hepatoma) cells; in [3]; in data set [4]) was over 1000 nM throughout. Further, in data set [5], the IC50 is over 1000 nM.
In the case of “2-(3-Quinolinyl)-6,7-methylenedioxyquinolin-4-one [Compound 42]”, the IC50 (in the data set on HL-60 (leukemia) cells; in data set [1]; in data set [2]; in the data set with Hep 3B (hepatoma) cells; in data set [3]; in data set [4]) was over 100 nM throughout. Also, the IC50 in [5] is over 100 nM.
On to “2-(2-Naphthalenyl)-6,7-methylenedioxyquinolin-4-one [Compound 40]”, for which the IC50 in the data set on HL-60 (leukemia) cells is 500 nM; in data set [1] it was over 1000 nM; in data set [2], over 1000 nM; with Hep 3B (hepatoma) cells it was over 1000 nM; in [3] it was over 1000 nM; in [4], over 1000 nM. In data set [5], the IC50 was over 1000 nM.
